Test results reported in ChEMBL document CHEMBL1781999, “Lead optimization of aryl and aralkyl amine-based triazolopyrimidine inhibitors of Plasmodium falciparum dihydroorotate dehydrogenase with antimalarial activity in mice” (J Med Chem, 2011).
Activity calls are given as the source filed them. No cut-off for these calls is given here.

Key:
Rattus norvegicus [1] = assay: Terminal elimination half life in Sprague-Dawley rat at 5.1 mg/kg, iv by LC-MS analysis; format: ADME, organism-based; design: dose 5.1 mg/kg, route intravenous; conditions: in vivo
Outline: (§1)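 Overnight-fasted male Sprague Dawley rats (n=2 per dose). IV dosing was a 10 min jugular infusion in a solution vehicle of DMSO and acid with Captisol or Tween/glucose, depending on compound; oral dosing was by gavage as a suspension.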

Plasmodium berghei ANKA [2] = assay: Antimalarial activity against Plasmodium berghei ANKA NK65 infected in Swiss Webster mouse assessed as complete reduction of parasitemia level at 50 mg/kg, po bid administered for 4 days measured 24 hrs after last dose by light microscopic analysis; format: functional, organism-based; design: dose 50 mg/kg
Plasmodium berghei ANKA [3] = assay: Antimalarial activity against Plasmodium berghei ANKA NK65 infected in Swiss Webster mouse assessed as complete reduction of parasitemia level at 100 mg/kg, po qd administered for 4 days measured 24 hrs after last dose by light microscopic analysis; format: functional, organism-based; design: dose 100 mg/kg
Outline: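 Female Swiss Webster mice, 8-10 weeks old (20-22 g), infected intraperitoneally with 2 × 10^7 P. berghei NK65 ANKA-infected erythrocytes. Oral doses in CMC vehicle (200 μL), first given 3 h post-infection, then at 24, 48 and 72 h. Parasitemia followed daily from 24 h by light microscopy at 1000× oil immersion, counting ≥10 fields of >100 erythrocytes. Mice losing ≥20% body weight were euthanized.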

Rattus norvegicus [4] = assay: AUC (0 to infinity) in Sprague-Dawley rat at 20.1 mg/kg, po by LC-MS analysis; format: ADME, organism-based, Plasma; design: time infinity, dose 20.1 mg/kg, route oral; conditions: in vivo
Outline: (§2)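 Overnight-fasted male Sprague Dawley rats (n=2 per compound) gavaged with an aqueous suspension (DMSO, cellulose, benzyl alcohol, Tween 80 in water); food returned 4 h post-dose. Arterial blood via carotid cannula up to 24 h into heparinized tubes with stabilization cocktail. Plasma acetonitrile-precipitated, LC-MS against blank-plasma standards. AUC by non-compartmental analysis; Cmax read from profiles.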

Rattus norvegicus [5] = assay: Volume of distribution at steady state in Sprague-Dawley rat at 5.1 mg/kg, iv by LC-MS analysis; format: ADME, organism-based; design: dose 5.1 mg/kg, route intravenous; conditions: in vivo; outline: as §1
Rattus norvegicus [6] = assay: Cmax in Sprague-Dawley rat at 20.1 mg/kg, po by LC-MS analysis; format: ADME, organism-based; design: dose 20.1 mg/kg, route oral; conditions: in vivo; outline: as §2
Rattus norvegicus [7] = assay: Terminal elimination half life in Sprague-Dawley rat at 1 mg/kg, iv by LC-MS analysis; format: ADME, organism-based; design: dose 1 mg/kg, route intravenous; conditions: in vivo; outline: as §1
Rattus norvegicus [8] = assay: Terminal elimination half life in Sprague-Dawley rat at 20.1 mg/kg, po by LC-MS analysis; format: ADME, organism-based; design: dose 20.1 mg/kg, route oral; conditions: in vivo; outline: as §1
[9] = Antimalarial activity against Plasmodium berghei ANKA NK65 infected in po dosed Swiss Webster mouse assessed as reduction of parasitemia level administered qd for 4 days measured 24 hrs after last dose by light microscopic analysis; format: functional
Rattus norvegicus [10] = assay: Volume of distribution at steady state in Sprague-Dawley rat at 1 mg/kg, iv by LC-MS analysis; format: ADME, organism-based; design: dose 1 mg/kg, route intravenous; conditions: in vivo; outline: as §1
Rattus norvegicus [11] = assay: Oral bioavailability in Sprague-Dawley rat at 20.1 mg/kg by LC-MS analysis; format: ADME, organism-based; conditions: in vivo
Outline: (§3)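 Overnight-fasted male Sprague Dawley rats, dosed orally by gavage as an aqueous suspension, n=2. Arterial blood taken via carotid cannula up to 24 h; plasma measured by LC-MS. %F = mean dose-normalized oral AUC0-24h versus IV AUC0-24h at the higher IV dose (5 mg/kg or 3 mg/kg, depending on compound); treated as an estimate.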

Plasmodium berghei ANKA [12] = assay: Antimalarial activity against Plasmodium berghei ANKA NK65 infected in Swiss Webster mouse assessed as complete cure of animal at 100 mg/kg, po bid measured on day 9 by light microscopic analysis; format: functional, organism-based; design: dose 100 mg/kg
Rattus norvegicus [13] = assay: Terminal elimination half life in Sprague-Dawley rat at 0.9 mg/kg, iv by LC-MS analysis; format: ADME, organism-based; design: dose 0.9 mg/kg, route intravenous; conditions: in vivo; outline: as §1
[14] = AUC (0 to infinity) in Sprague-Dawley rat at 18.6 mg/kg, po by LC-MS analysis; format: ADME, organism-based; design: time infinity, dose 18.6 mg/kg, route oral; conditions: plasma; outline: as §2
Rattus norvegicus [15] = assay: Volume of distribution at steady state in Sprague-Dawley rat at 2.9 mg/kg, iv by LC-MS analysis; format: ADME, organism-based; design: dose 2.9 mg/kg, route intravenous; conditions: in vivo; outline: as §1
[16] = Terminal elimination half life in Sprague-Dawley rat at 18.6 mg/kg, po by LC-MS analysis; format: ADME, organism-based; design: dose 18.6 mg/kg, route oral; conditions: in vivo, read-out: beta t1/2 (converted); outline: as §1
Rattus norvegicus [17] = assay: Volume of distribution at steady state in Sprague-Dawley rat at 0.9 mg/kg, iv by LC-MS analysis; format: ADME, organism-based; design: dose 0.9 mg/kg, route intravenous; conditions: in vivo; outline: as §1
Rattus norvegicus [18] = assay: Terminal elimination half life in Sprague-Dawley rat at 2.9 mg/kg, iv by LC-MS analysis; format: ADME, organism-based; design: dose 2.9 mg/kg, route intravenous; conditions: in vivo; outline: as §1
[19] = Oral bioavailability in Sprague-Dawley rat at 18.6 mg/kg by LC-MS analysis; format: ADME, organism-based; conditions: in vivo; outline: as §3
[20] = Cmax in Sprague-Dawley rat at 18.6 mg/kg, po by LC-MS analysis; format: ADME, organism-based; design: dose 18.6 mg/kg, route oral; conditions: in vivo; outline: as §2

| Compound | beta t1/2 (Rattus norvegicus [1]) | Activity (Plasmodium berghei ANKA [2]) | Activity (Plasmodium berghei ANKA [3]) | AUC (Rattus norvegicus [4]) | Vdss (Rattus norvegicus [5]) | Cmax (Rattus norvegicus [6]) | beta t1/2 (Rattus norvegicus [7]) | beta t1/2 (Rattus norvegicus [8]) | ED50 [9] | Vdss (Rattus norvegicus [10]) | F (Rattus norvegicus [11]) | Activity (Plasmodium berghei ANKA [12]) | beta t1/2 (Rattus norvegicus [13]) | AUC(0-inf) [14] | Vdss (Rattus norvegicus [15]) | half-life [16] | Vdss (Rattus norvegicus [17]) | beta t1/2 (Rattus norvegicus [18]) | bioavailability [19] | Cmax [20] |
| --- | --- | --- | --- | --- | --- | --- | --- | --- | --- | --- | --- | --- | --- | --- | --- | --- | --- | --- | --- | --- |
| Cc1cc(Nc2ccc(S(F)(F)(F)(F)F)cc2)n2ncnc2n1 | 14.5 h | inactive | inactive | 101693 µM·min | 1.5 L/kg | 31 µM | 11.4 h | 33 h | 17 mg/kg | 1.4 L/kg | > 100% | – | – | – | – | – | – | – | – | – |
| Cc1cc(Nc2cc(F)c(C(F)(F)F)c(F)c2)n2ncnc2n1 | – | – | – | – | – | – | – | – | – | – | – | inactive | 1.6 h | 1250 µM·h | 0.5 L/kg | 17.6 h | 0.4 L/kg | 4.5 h | > 100% | 34.3 µM |
